The target in series [1] is T1, 11-beta-hydroxysteroid dehydrogenase type 2 (Homo sapiens) (UniProt P80365).
T1 sequence (whole entry): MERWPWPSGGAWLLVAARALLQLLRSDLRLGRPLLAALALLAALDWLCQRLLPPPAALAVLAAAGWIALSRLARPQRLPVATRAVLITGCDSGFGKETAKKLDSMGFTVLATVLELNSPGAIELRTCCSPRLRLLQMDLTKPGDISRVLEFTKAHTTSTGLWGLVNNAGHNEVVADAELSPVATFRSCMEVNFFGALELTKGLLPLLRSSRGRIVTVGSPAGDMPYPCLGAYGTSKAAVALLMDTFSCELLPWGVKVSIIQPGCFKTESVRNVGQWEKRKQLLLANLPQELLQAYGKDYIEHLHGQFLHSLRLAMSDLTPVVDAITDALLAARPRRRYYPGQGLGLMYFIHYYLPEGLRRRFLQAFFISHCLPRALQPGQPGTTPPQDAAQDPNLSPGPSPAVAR
As to the kind of experiment: Inhibition of human 11beta-HSD2 expressed in CHO cells assessed as conversion of [3H]cortisol to [3H]cortisone at 10 uM after 2 hrs.

Series [2] has as its target T2, 17-beta-hydroxysteroid dehydrogenase type 1 (Homo sapiens) (UniProt P14061).
T2 sequence (whole entry): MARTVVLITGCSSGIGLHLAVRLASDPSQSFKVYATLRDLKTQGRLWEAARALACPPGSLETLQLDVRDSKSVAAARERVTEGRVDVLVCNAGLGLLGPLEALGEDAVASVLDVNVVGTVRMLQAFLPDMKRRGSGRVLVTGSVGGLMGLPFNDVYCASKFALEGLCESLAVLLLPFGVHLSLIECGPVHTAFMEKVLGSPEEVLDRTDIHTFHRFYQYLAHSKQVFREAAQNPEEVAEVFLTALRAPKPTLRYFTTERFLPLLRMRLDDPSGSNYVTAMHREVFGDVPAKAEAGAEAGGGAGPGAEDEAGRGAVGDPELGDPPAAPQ
As to the kind of experiment: Inhibition of human 17beta-HSD1 in human T47D cells assessed as conversion of [3H]E1 to [3H]E2 at 10 uM after 30 mins. The format is cell-based.

Series [3] can be described thus: Half life in human liver microsomes by HPLC analysis in presence of NADPH. The format is ADME, Microsome. An outline of the steps:
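Parent compound incubated with human liver microsomes plus NADPH cofactor at 37 °C for 40 min; remaining parent quantified by HPLC to derive T1/2.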
For orientation: Liver microsomes are vesicles of endoplasmic reticulum, rich in cytochrome P450 enzymes.

The target of series [4] is 11-beta-hydroxysteroid dehydrogenase 1 (Homo sapiens) (UniProt P28845). As to the kind of experiment: Inhibition of human 11beta-HSD1 expressed in HEK293 cells assessed as conversion of [3H]cortisone to [3H]cortisol at 1 uM after 2 hrs by scintillation counting. The format is cell-based. An outline of the steps:
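HSD11B1-stably transfected HEK-293 cells grown to 80% confluence, then given serum-free medium with 22 nM ³H-cortisone and compound in 1% DMSO, 37 °C, 2 h. Medium sampled into anti-cortisol antibody/SPA bead mix, shaken to equilibrium, scintillation counted. Percent inhibition against high controls (no compound) and low controls (no cells).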

Calls of active or inactive are those of the source. The rule behind the calls is not given here.

Chain of 11-beta-hydroxysteroid dehydrogenase 1 (Homo sapiens) (P28845 whole entry, looked up): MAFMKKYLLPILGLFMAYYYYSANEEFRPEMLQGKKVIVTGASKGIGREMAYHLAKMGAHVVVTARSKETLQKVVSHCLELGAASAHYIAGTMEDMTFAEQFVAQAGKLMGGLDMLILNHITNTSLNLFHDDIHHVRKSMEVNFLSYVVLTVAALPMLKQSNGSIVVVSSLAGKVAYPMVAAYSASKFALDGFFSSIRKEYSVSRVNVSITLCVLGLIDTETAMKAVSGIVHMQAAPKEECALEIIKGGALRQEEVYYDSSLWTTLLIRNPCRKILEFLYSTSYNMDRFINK

Usually inhibition stands for the share of the control response that was lost under treatment. Turning to `CC(=O)Nc1cccc(CN(C)C(=O)C23CC4CC(CC(C4)C2)C3)c1`, the inhibition entry in series [1] and in series [2] was “inactive” in each case.

On to `CN(Cc1cccc(Cl)c1)C(=O)C12CC3CC(CC(C3)C1)C2`, for which the inhibition result in series [1] and in series [2] was “inactive” in each case.

Turning to `Cc1ccc(C2(C(=O)N(C)Cc3cccs3)CC2)cc1`, the inhibition result in series [1] and in series [2] was “inactive” each time.

With `CN(Cc1cccs1)C(=O)C1(c2ccc(Cl)cc2)CC1`, the inhibition entry in series [1] and in series [2] was “inactive” in each case.

Consider `CN(Cc1ccc(Cl)s1)C(=O)C12CC3CC(CC(C3)C1)C2`, for which the inhibition result in series [1] and in series [2] was “inactive” each time.

As for `Cc1csc(CN(C)C(=O)C23CC4CC(CC(C4)C2)C3)c1`, the inhibition entry in series [1] and in series [2] was “inactive” in each case.

Turning to `CN(Cc1cccs1)C(=O)C1(c2ccc(Cl)cc2)CCC1`, the inhibition result in series [1] and in series [2] was “inactive” each time.

For the molecule `Cc1ccc(CN(C)C(=O)C23CC4CC(CC(C4)C2)C3)s1`, the inhibition entry in series [1] and in series [2] was “inactive” each time.

As to `O=C(NCc1cccs1)C12CC3CC(CC(C3)C1)C2`, the inhibition result in series [1] and in series [2] was “inactive” in each case.

Consider `Cc1csc(CNC(=O)C23CC4CC(CC(C4)C2)C3)c1`, for which the inhibition result in series [1] and in series [2] was “inactive” each time.

For `O=C(NCc1ccccn1)C12CC3CC(CC(C3)C1)C2`, the inhibition result in series [1] and in series [2] was “inactive” in each case.

With `O=C(CC12CC3CC(CC(C3)C1)C2)NCc1cccs1`, the inhibition result in series [1] and in series [2] was “inactive” throughout.

Take `CN(Cc1ccsc1)C(=O)C12CC3CC(CC(C3)C1)C2`: the inhibition result in series [1] and in series [2] was “inactive” in each case.

With `CN(Cc1cccn1C)C(=O)CC12CC3CC(CC(C3)C1)C2`, the inhibition result in series [1] and in series [2] was “inactive” in each case.

As for `CN(Cc1ccnn1C)C(=O)C12CC3CC(CC(C3)C1)C2`, the inhibition result in series [1] and in series [2] was “inactive” throughout.

With `CN(CCc1cccs1)C(=O)C12CC3CC(CC(C3)C1)C2`, the inhibition result in series [1] and in series [2] was “inactive” throughout.

Take `Cn1cccc1CNC(=O)C12CC3CC(CC(C3)C1)C2`: the inhibition result in series [1] and in series [2] was “inactive” each time.

Consider `CN(Cc1cccs1)C(=O)CC12CC3CC(CC(C3)C1)C2`, for which the inhibition result in series [1] and in series [2] was “inactive” throughout.

In the case of `O=C(NCCc1ccccn1)C12CC3CC(CC(C3)C1)C2`, the inhibition result in series [1] and in series [2] was “inactive” throughout.

As to `CN(Cc1sccc1N)C(=O)C12CC3CC(CC(C3)C1)C2`, the inhibition entry in series [1] and in series [2] was “inactive” throughout.

For the molecule `CN(Cc1cccnc1)C(=O)C12CC3CC(CC(C3)C1)C2`, the inhibition entry in series [1] and in series [2] was “inactive” each time.

In the case of `O=C(NCc1cccnc1)C12CC3CC(CC(C3)C1)C2`, the inhibition entry in series [1] and in series [2] was “inactive” in each case.

By half-life is commonly meant how long it takes for the measured level to halve. Turning to `CN(Cc1cccs1)C(=O)C12CC3CC(CC(C3)C1)C2`, the half-life in series [3] is 60 min. The inhibition entry in series [1] and in series [2] was “inactive” throughout.

With `CN(Cc1nccn1C)C(=O)C12CC3CC(CC(C3)C1)C2`, the inhibition result in series [1] and in series [2] was “inactive” in each case.

As for `O=C(NCCc1cccs1)C12CC3CC(CC(C3)C1)C2`, the inhibition entry in series [1] and in series [2] was “inactive” in each case.

For the molecule `CN(Cc1cccs1)C(=O)C1(c2ccc(Cl)cc2)CCCC1`, the inhibition entry in series [1] and in series [2] was “inactive” each time.

As for `O=C(NCCc1cccnc1)C12CC3CC(CC(C3)C1)C2`, the inhibition entry in series [1] and in series [2] was “inactive” throughout.

Take `CN(Cc1cccs1)C(=O)C12CC3CC(CC1C3)C2`: the inhibition entry in series [1] and in series [2] was “inactive” in each case.

In the case of `CN(Cc1ccco1)C(=O)C12CC3CC(CC(C3)C1)C2`, the inhibition result in series [1] and in series [2] was “inactive” each time.

`CN(Cc1ccsc1)C(=O)CC12CC3CC(CC(C3)C1)C2`: the inhibition result in series [1] and in series [2] was “inactive” each time.

Take `Cc1cccc(CN(C)C(=O)C23CC4CC(CC(C4)C2)C3)n1`: the inhibition entry in series [1] and in series [2] was “inactive” in each case.

Regarding `CN(Cc1cccs1)C(=O)C1(C)CCCCC1`, the inhibition result in series [1] and in series [2] was “inactive” in each case.

Take `Cc1csc(CN(C)C(=O)C23CC4CC(CC(C4)C2)C3)n1`: the inhibition result in series [1] and in series [2] was “inactive” each time.

In the case of `Cc1cccc(CN(C)C(=O)C23CC4CC(CC(C4)C2)C3)c1`, the inhibition entry in series [1] and in series [2] was “inactive” in each case.

With `Cn1cccc1CNC(=O)CC12CC3CC(CC(C3)C1)C2`, the inhibition result in series [1] and in series [2] was “inactive” each time.

In the case of `CN(Cc1cccnc1)C(=O)CC12CC3CC(CC(C3)C1)C2`, the inhibition entry in series [1] and in series [2] was “inactive” throughout.

As for `O=C(NCc1ccco1)C12CC3CC(CC(C3)C1)C2`, the inhibition entry in series [1] and in series [2] was “inactive” in each case.

For the molecule `CN(Cc1ccccn1)C(=O)CC12CC3CC(CC(C3)C1)C2`, the inhibition result in series [1] and in series [2] was “inactive” in each case. The inhibition in series [4] came to 26%.

For `CN(CCc1ccccn1)C(=O)C12CC3CC(CC(C3)C1)C2`, the inhibition result in series [1] and in series [2] was “inactive” throughout.

`CN(Cc1cccc(N)c1)C(=O)C12CC3CC(CC(C3)C1)C2`: the inhibition entry in series [1] and in series [2] was “inactive” each time.

On to `Cc1ccsc1CN(C)C(=O)C12CC3CC(CC(C3)C1)C2`, for which the inhibition entry in series [1] and in series [2] was “inactive” in each case.

On to `CN(Cc1cccn1C)C(=O)C12CC3CC(CC(C3)C1)C2`, for which the half-life in series [3] turned out to be 60 min. Also, the inhibition entry in series [1] and in series [2] was “inactive” each time.

The values above are taken from ChEMBL document CHEMBL2157887, “Adamantyl carboxamides and acetamides as potent human 11β-hydroxysteroid dehydrogenase type 1 inhibitors” (Bioorg Med Chem, 2012).
